System: U2OS
Test: Multiplex assay against U2OS
Type: toxicity, cell-based
Details: human
How it was run: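 Four dyes were applied at seeding to live cells: Hoechst33342, BioTracker Green Microtubule Cytoskeleton Dye, MitoTracker Red and Annexin V Alexa Fluor 680. Imaging after compound addition used a CQ1 microscope at 37°C and 5% CO2. CellPathfinder machine-learning gating then sorted cells into Hoechst high-intensity objects or normal cells, normal cells into healthy, pyknosed or fragmented nuclei, and pyknosed cells into mitotic or apoptotic, with tubulin, mitochondrial-mass and membrane-permeability phenotypes given as per cents of healthy-nucleus cells.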

[1] = 12 h, 1 µM, compound concentration 1 uM, replicate 1
[2] = 12 h, 1 µM, compound concentration 1 uM, replicate 2
[3] = 12 h, 10 µM, compound concentration 10 uM, replicate 1
[4] = 12 h, 10 µM, compound concentration 10 uM, replicate 2
[5] = 24 h, 1 µM, compound concentration 1 uM, replicate 1
[6] = 24 h, 1 µM, compound concentration 1 uM, replicate 2
[7] = 24 h, 10 µM, compound concentration 10 uM, replicate 1
[8] = 24 h, 10 µM, compound concentration 10 uM, replicate 2
[9] = 48 h, 1 µM, compound concentration 1 uM, replicate 1
[10] = 48 h, 1 µM, compound concentration 1 uM, replicate 2
[11] = 48 h, 10 µM, compound concentration 10 uM, replicate 1
[12] = 48 h, 10 µM, compound concentration 10 uM, replicate 2

CC(C)(O)CNc1ncc(-c2ccnc(Nc3ccnc(Cl)c3)n2)c(CC2CC2)n1
Population Apoptotic (%) [1]: 44% | Population Fragmented Nuclei (%) [1]: 9% | Population Healthy Nuclei (%) [1]: 71% | Population Hoechst High Intensity Objects (%) [1]: 3% | Population Membrane Permeable-Phenotype (%) [1]: 8% | Population Mitochondria Different-Phenotype (%) [1]: 24% | Population Mitotic Cells (%) [1]: 55% | Population Normal (%) [1]: 96% | Population Pyknosed Nuclei (%) [1]: 18% | Population Tubulin-Different-Phenotype (%) [1]: 19% | Total Cell Count [1]: 182 | Population Apoptotic (%) [2]: 9% | Population Healthy Nuclei (%) [2]: 78% | Population Hoechst High Intensity Objects (%) [2]: 5% | Population Membrane Permeable-Phenotype (%) [2]: 5% | Population Mitochondria Different-Phenotype (%) [2]: 17% | Population Mitotic Cells (%) [2]: 90% | Population Normal (%) [2]: 94% | Population Pyknosed Nuclei (%) [2]: 12% | Population Tubulin-Different-Phenotype (%) [2]: 14% | Total Cell Count [2]: 97 | Population Apoptotic (%) [3]: 50% | Population Fragmented Nuclei (%) [3]: 18% | Population Healthy Nuclei (%) [3]: 42% | Population Hoechst High Intensity Objects (%) [3]: 14% | Population Membrane Permeable-Phenotype (%) [3]: 24% | Population Mitochondria Different-Phenotype (%) [3]: 90% | Population Mitotic Cells (%) [3]: 50% | Population Normal (%) [3]: 85% | Population Pyknosed Nuclei (%) [3]: 38% | Population Tubulin-Different-Phenotype (%) [3]: 100% | Total Cell Count [3]: 202 | Population Apoptotic (%) [4]: 15% | Population Fragmented Nuclei (%) [4]: 10% | Population Healthy Nuclei (%) [4]: 64% | Population Hoechst High Intensity Objects (%) [4]: 7% | Population Membrane Permeable-Phenotype (%) [4]: 28% | Population Mitochondria Different-Phenotype (%) [4]: 96% | Population Mitotic Cells (%) [4]: 84% | Population Normal (%) [4]: 92% | Population Pyknosed Nuclei (%) [4]: 26% | Total Cell Count [4]: 93 | Population Apoptotic (%) [5]: 35% | Population Fragmented Nuclei (%) [5]: 6% | Population Healthy Nuclei (%) [5]: 75% | Population Hoechst High Intensity Objects (%) [5]: 3% | Population Membrane Permeable-Phenotype (%) [5]: 5% | Population Mitochondria Different-Phenotype (%) [5]: 22% | Population Mitotic Cells (%) [5]: 64% | Population Normal (%) [5]: 96% | Population Pyknosed Nuclei (%) [5]: 18% | Population Tubulin-Different-Phenotype (%) [5]: 10% | Total Cell Count [5]: 196 | Population Apoptotic (%) [6]: 20% | Population Fragmented Nuclei (%) [6]: 11% | Population Healthy Nuclei (%) [6]: 74% | Population Hoechst High Intensity Objects (%) [6]: 4% | Population Membrane Permeable-Phenotype (%) [6]: 10% | Population Mitochondria Different-Phenotype (%) [6]: 20% | Population Mitotic Cells (%) [6]: 80% | Population Normal (%) [6]: 95% | Population Pyknosed Nuclei (%) [6]: 15% | Population Tubulin-Different-Phenotype (%) [6]: 16% | Total Cell Count [6]: 136 | Population Apoptotic (%) [7]: 52% | Population Fragmented Nuclei (%) [7]: 26% | Population Healthy Nuclei (%) [7]: 22% | Population Hoechst High Intensity Objects (%) [7]: 12% | Population Membrane Permeable-Phenotype (%) [7]: 47% | Population Mitochondria Different-Phenotype (%) [7]: 100% | Population Mitotic Cells (%) [7]: 47% | Population Normal (%) [7]: 87% | Population Pyknosed Nuclei (%) [7]: 51% | Population Tubulin-Different-Phenotype (%) [7]: 100% | Total Cell Count [7]: 240 | Population Apoptotic (%) [8]: 47% | Population Fragmented Nuclei (%) [8]: 14% | Population Healthy Nuclei (%) [8]: 40% | Population Hoechst High Intensity Objects (%) [8]: 14% | Population Mitochondria Different-Phenotype (%) [8]: 89% | Population Mitotic Cells (%) [8]: 52% | Population Normal (%) [8]: 85% | Population Pyknosed Nuclei (%) [8]: 44% | Total Cell Count [8]: 105 | Population Apoptotic (%) [9]: 45% | Population Fragmented Nuclei (%) [9]: 6% | Population Hoechst High Intensity Objects (%) [9]: 2% | Population Membrane Permeable-Phenotype (%) [9]: 9% | Population Mitochondria Different-Phenotype (%) [9]: 10% | Population Mitotic Cells (%) [9]: 54% | Population Normal (%) [9]: 97% | Population Pyknosed Nuclei (%) [9]: 17% | Population Tubulin-Different-Phenotype (%) [9]: 7% | Total Cell Count [9]: 130 | Population Apoptotic (%) [10]: 50% | Population Fragmented Nuclei (%) [10]: 13% | Population Healthy Nuclei (%) [10]: 76% | Population Hoechst High Intensity Objects (%) [10]: 3% | Population Membrane Permeable-Phenotype (%) [10]: 17% | Population Mitochondria Different-Phenotype (%) [10]: 24% | Population Mitotic Cells (%) [10]: 50% | Population Normal (%) [10]: 96% | Population Pyknosed Nuclei (%) [10]: 10% | Population Tubulin-Different-Phenotype (%) [10]: 22% | Total Cell Count [10]: 90 | Population Apoptotic (%) [11]: 82% | Population Fragmented Nuclei (%) [11]: 35% | Population Healthy Nuclei (%) [11]: 12% | Population Hoechst High Intensity Objects (%) [11]: 15% | Population Membrane Permeable-Phenotype (%) [11]: 50% | Population Mitochondria Different-Phenotype (%) [11]: 90% | Population Mitotic Cells (%) [11]: 17% | Population Normal (%) [11]: 84% | Population Pyknosed Nuclei (%) [11]: 51% | Population Tubulin-Different-Phenotype (%) [11]: 100% | Total Cell Count [11]: 308 | Population Apoptotic (%) [12]: 61% | Population Fragmented Nuclei (%) [12]: 19% | Population Healthy Nuclei (%) [12]: 23% | Population Hoechst High Intensity Objects (%) [12]: 17% | Population Membrane Permeable-Phenotype (%) [12]: 100% | Population Mitochondria Different-Phenotype (%) [12]: 100% | Population Mitotic Cells (%) [12]: 38% | Population Normal (%) [12]: 82% | Population Pyknosed Nuclei (%) [12]: 56% | Total Cell Count [12]: 141
